This is a sample that favours compounds with a hit; in the whole collection about 2.2% have one here.
VIM-2 inhibitor: blocks Pseudomonas aeruginosa VIM-2 metallo-beta-lactamase; actives 0.89% (n = 290,000); inhibition, % at 5.6 µM; purified VIM-2, nitrocefin hydrolysis, epi-absorbance fluorescence;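 active means inhibition above the mean of all tested compounds plus 3 SD, cutoff set per screening run, cut at about 7.5% in these data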;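 further: red hydrolysis product quenches plate fluorescence so inhibitors raise well fluorescence; 0% = enzyme with DMSO and 100% = DMSO without enzyme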
EBV gp42 inh: blocks Epstein-Barr virus glycoprotein 42 binding; actives 0.42% (n = 220,000); Fluorescence polarization binding assay, mP read-out; Q1HVG2; inhibition, % (tested at 21.74 µM); in the data active means inhibition above about 50%
IMP-1 inh: blocks Pseudomonas aeruginosa IMP-1 metallo-beta-lactamase | purified IMP-1, nitrocefin hydrolysis, epi-absorbance fluorescence | inhibition, % at 5.6 µM | actives 0.45% (n = 290,000) | AID 1556;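 active means inhibition above the mean plus 3 SD of all compounds in the same screening run, cut at about 4.5% in these data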;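 further: 0% = IMP-1 with DMSO and 100% = DMSO wells lacking enzyme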
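Assay system: purified IMP-1; Quantity: IMP-1 0.2 nM before substrate addition; Medium: HEPES buffer pH 7.1 with ZnSO4 and Brij 35; Incubation: 15 min enzyme–compound preincubation, then 25 min nitrocefin reaction, 25 °C; Signal: fluorescence quenching readout, ex 480/em 530 nm; Controls: DMSO with and without IMP-1; Repeats: singlicate testing.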
BCLXL inh: blocks human Bcl-xL binding to Bim BH3 peptide; inhibition, % at 10.9 µM; actives 0.7% (n = 320,000); Q07817; GST-Bcl-xL / FITC-Bim BH3 peptide fluorescence polarization;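 active means inhibition above the mean of all tested compounds plus 3 SD, cutoff set per campaign, cut at about 30% in these data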;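 further: 0% = DMSO wells and 100% = unlabeled Bim-BH3 peptide competitor; inhibitors lower millipolarization by displacing the labeled peptide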
GLD-1 TGE inh: GLD-1-TGE RNA interaction inhibition (C. elegans); AID 2280; actives 0.44% (n = 320,000); purified GLD-1 + fluorescein TGE RNA, fluorescence polarization; inhibition, % at 5.96 µM;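 active means percent inhibition above a per-plate cutoff, the plate mean of test compounds plus 3 SD, cut at about 30% in these data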;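 further: 0% = DMSO wells with GLD-1 and probe and 100% = wells lacking GLD-1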
MEX-5 binding: C. elegans MEX-5 TCR-2 RNA binding activity | AID 1832 | actives 0.38% (n = 300,000) | MEX-5/FITC-TCR2 RNA binding, fluorescence polarization; active compounds read low | activity score (negative = inhibition of binding), % at 10 µM | Q9XUB2;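 active means inhibition past about -25% in most replicates, and total fluorescence under double the plate's negative control median, limit read from the data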;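 further: 0% = DMSO and -100% = 5 µM competing unlabeled TCR2 RNA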
Target sequence (Q9XUB2 whole entry, looked up): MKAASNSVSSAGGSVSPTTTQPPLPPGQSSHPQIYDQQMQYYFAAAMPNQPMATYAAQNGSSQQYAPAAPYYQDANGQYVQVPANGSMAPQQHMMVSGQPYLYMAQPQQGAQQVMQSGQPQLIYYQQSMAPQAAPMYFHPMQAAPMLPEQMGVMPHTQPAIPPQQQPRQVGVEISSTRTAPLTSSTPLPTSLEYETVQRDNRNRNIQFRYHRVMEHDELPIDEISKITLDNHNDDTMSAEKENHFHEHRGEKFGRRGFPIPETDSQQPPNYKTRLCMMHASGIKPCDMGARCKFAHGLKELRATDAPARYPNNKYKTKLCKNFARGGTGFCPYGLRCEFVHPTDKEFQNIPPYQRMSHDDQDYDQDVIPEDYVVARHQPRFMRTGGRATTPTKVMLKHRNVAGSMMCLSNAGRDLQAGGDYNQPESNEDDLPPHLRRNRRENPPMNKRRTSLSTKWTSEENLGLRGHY
Starred values were filed as active, the others as inactive; u = inconclusive; x = no result shown.

SMILES	VIM-2 inhibitor	EBV gp42 inh	IMP-1 inh	BCLXL inh	GLD-1 TGE inh	MEX-5 binding
O=c1c2cc(Br)cc(Br)c2oc2nc3n(c(=O)c12)CCCS3	-2	-8	-3	13	9	-3
Cc1c(/C=C2\NC(=O)NC2=O)c2ccccc2n1C	0	x	-3	2	1	-3
O=C(NCCCNC(=O)c1cc(Cl)ccc1Cl)c1ccccn1	-3	x	0	-4	3	-2
O=C(O)/C(=C\c1ccc2ccccc2c1)c1cccc2ccccc12	x	x	x	5	-2	-2
O=C(CSc1ccsc1[N+](=O)[O-])Nc1cccc(F)c1	-5	62*	-3	x	x	-3
COc1cc(/C=C(\C#N)C(=O)c2c[nH]c3ccccc23)cc(OC)c1O	-3	-151	4.8*	-30	-51	35
Cc1cccn2c(=O)c(C(=O)NCCCN3CCCCC3C)c(O)nc12 (stereo not drawn)	9.5*	x	-2	1	-1	0
CC(C)(C)c1cc(CCC(=O)NCC2CCCO2)cc(C(C)(C)C)c1O (stereo not drawn)	-2	x	-3	4	4	-6
Cc1cccc2c3nc4ccccc4nc3n(CCCN3C(=O)c4ccccc4C3=O)c12	-2	83*	-4	x	x	-4
COc1ccc(CNC(=O)CSc2nc3ccc(C)cc3[nH]2)cc1OC	-3	x	-2	-5	6	1
COc1ccc(NC(=O)N(CCc2ccccc2)Cc2cc3c(C)cc(C)cc3[nH]c2=O)cc1	-2	59*	-4	0	3	0
CN1Cc2sc(N)c(C#N)c2CC1(C)C	-2	4	-3	61*	24	-23
Cc1[nH]nc(NNC(=O)c2ccccc2)c1[N+](=O)[O-]	-3	-3	-4	-1	1	-83*
Cc1oc(/N=C/c2ccc(O)cc2O)c(C#N)c1C	1	46	-2	64*	53*	u
Cc1cc(N2CCN(c3ccccn3)CC2)n2nc(C)nc2n1	10*	x	-1	-3	0	-2
Cc1cc(C)c[n+](-c2[nH]c(=O)sc2/C=N/NC([S-])=Nc2ccccc2)c1	-2	27	-1	129*	117*	-49*
CN(C)c1ccnc2sc(C(=O)c3ccc(Br)cc3)c(N)c12	-1	73*	1	0	3	-11
Cc1cccn2c(=O)c3cc(C#N)c(=N)n(Cc4ccncc4)c3nc12	-2	5	-1	4	8	-1
COc1ccc(-c2cc(=O)oc3c(C)c(OCC(=O)Nc4cccnc4)ccc23)cc1	0	x	6.7*	6	-4	-1
O=c1[nH]c(-[n+]2ccccc2)c(/C=N/NC([S-])=Nc2ccccc2)s1	2	2	0	164*	143*	-82*
COc1ccc(-n2ccnc(SCC(=O)NC3CCCC3)c2=O)cc1	3	x	4.6*	5	3	-9
CCCn1c(SCC(=O)NC(=O)NC(C)(C)C)n[nH]c1=O	-2	-5	-2	1	2	-1
COc1ccc(NS(=O)(=O)c2cc(OC)ccc2OC)cc1	x	x	x	37*	-2	-1
Cc1cc(=O)[nH]c(N/N=C/c2ccc(O)c(O)c2)n1	-1	x	-1	-23	-5	-42*
CC(C)C(NC(=O)c1c(F)cccc1F)C(=O)N1CCN(S(=O)(=O)/C=C/c2ccccc2)CC1 (stereo not drawn)	x	x	x	-6	0	x
SMILES	VIM-2 inhibitor	EBV gp42 inh	IMP-1 inh	BCLXL inh	GLD-1 TGE inh	MEX-5 binding
CCCCNC(=O)c1cc2c(=O)n3cccc(C)c3nc2n(Cc2ccncc2)c1=N	1	8	-3	7	10	-41*
O=C(NC1CC1)C1CCN(c2nc3ccccc3s2)CC1	-5	x	-3	8	-1	-1
CN(C)C1=NC(=O)/C(=C/c2ccc(-c3ccc(S(N)(=O)=O)cc3)o2)S1	6	x	-1	25	-1	-29*
CC(C)Cc1nn2c(N)c(/C=C3\C=Nc4ccccc43)c(=O)nc2s1	-1	-12	-1	4	-29	-46*
Cc1ccc2[nH]c(=O)c3cc(C(=O)N(CCCOC(C)C)Cc4ccco4)sc3c2c1	8.1*	8	-3	2	0	0
CN(C)c1ccc(/C=N\Nc2ccccn2)cc1	0	x	-3	-3	5	-1
CCCc1ccc(-c2cc(C(=O)N3CCN(c4ccccn4)CC3)c3ccccc3n2)cc1	-3	x	-1	2	9	-2
CCc1cc(C(=O)OC)c(NC(=O)CCC(=O)O)s1	1	-8	15*	2	2	-1
O=S(=O)(Nc1ccccc1OC(F)F)c1ccc(S(=O)(=O)N2CCCC2)cc1	x	x	x	4	13	x
COc1cccc(C=Nc2cccc3c(=O)[nH][nH]c(=O)c23)c1O	-5	-15	0	3	4	-12
COc1cccc(NC(=O)CN(C)C(=O)[C@@H]2CCCN2C(=O)c2cccs2)c1	x	x	x	x	4	x
CCOC(=O)COc1ccc2c3c(c(=O)oc2c1C)CCC3	8.1*	-6	-1	7	2	-1
CC1O[C@@H]2O[C@](O[C@H](C)CC[C@@H](C)O)(c3ccccc3)O[C@@H]2C[C@H]1O (stereo partly drawn)	x	x	x	6	10	1
Cc1ccccc1Cn1c(C)cc(C)c(C#N)c1=O	-2	-11	4.5*	7	5	-3
COc1ccc(C=C2C(=O)OC(C)(C)OC2=O)cc1OC	0	-4	0	3	-1	-50*
CC1(c2nnc(-c3cccc(Cl)c3)o2)CC(c2ccc(OC(F)(F)F)cc2)=NO1 (stereo not drawn)	-2	x	0	1	8	0
Cc1ccc2c(c1)c1nc3ccccc3nc1n2CCN1CCOCC1	2	-10	-3	9	8	-14
C[C@@]12C(=O)N(Cc3ccccc3)CC(=O)N1[C@H](/C=C/c1ccccc1)[C@@H]1C(=O)N(c3ccccc3)C(=O)[C@@H]12	1	x	-3	-1	-2	4
Nc1nnc2c(n1)CCCC2	-3	6	-4	16	4	-32*
CCN(c1ccccc1)S(=O)(=O)c1ccc(Cl)c(C(=O)N2CCCC2)c1	x	x	x	4	-7	x
COc1ccc(C2C=C(c3ccccc3)Nc3nnnn32)cc1 (stereo not drawn)	-3	-16	-4	14	4	-7
Cc1cc(C)c(C2=CC(=O)C[C@H](c3ccc4c(c3)OCO4)C2)c(C)c1	x	x	x	0	-5	x
Cc1nc(Sc2ccccc2)c(C#N)cc1-c1ccccc1	-3	-18	-2	6	0	0
CN1C(=O)N(C)c2cccc3cccc1c23	9.3*	x	-2	-1	6	0
O=C(NC1CCCCC1)c1cc(S(=O)(=O)N2CCOCC2)c(Cl)cc1Cl	1	x	2	5	2	2
CCCCc1nc2cc(C(=O)NC(C)c3cnn(C)c3)ccc2o1 (stereo not drawn)	-1	x	25*	4	2	-1

Source: PubChem BioAssay
